Our source for the residual activity, GI50 and inhibition values is ChEMBL document CHEMBL1154962, “Novel 6-N-arylcarboxamidopyrazolo[4,3-d]pyrimidin-7-one derivatives as potential anti-cancer agents” (2010).

Each structure is given as a SMILES string.

The target in assay [1] is T1, Aurora kinase A (Homo sapiens) (UniProt O14965).
T1 sequence (whole entry): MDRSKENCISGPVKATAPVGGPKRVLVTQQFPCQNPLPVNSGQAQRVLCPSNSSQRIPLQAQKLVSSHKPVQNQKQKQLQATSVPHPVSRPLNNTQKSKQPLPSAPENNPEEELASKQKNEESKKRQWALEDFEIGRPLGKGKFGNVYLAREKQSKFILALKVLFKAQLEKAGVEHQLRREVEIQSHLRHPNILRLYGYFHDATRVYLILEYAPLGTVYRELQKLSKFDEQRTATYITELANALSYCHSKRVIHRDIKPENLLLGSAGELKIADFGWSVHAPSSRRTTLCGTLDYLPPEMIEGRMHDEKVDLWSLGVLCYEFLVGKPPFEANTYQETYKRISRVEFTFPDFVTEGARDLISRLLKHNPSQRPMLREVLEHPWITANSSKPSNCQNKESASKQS
The experiment in a line: Inhibition of human Aurora A assessed as remaining enzyme activity at 10 uM; values are per cent of control.

The test system of assay [2] is HT-29. The experiment in a line: Growth inhibition of human HT-29 cells after 2 days by MTT assay. The format is functional. The settings on record: HT-29, 48 h. In outline: (§1)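 HT-29 and DU-145 cells seeded at 5 × 10⁴ cells/mL; serial concentrations added in duplicate; 37 °C, 5% CO₂, two days. MTT dye (Cell Titer96) for up to 4 h at 37 °C, then solubilization/stop mix overnight at room temperature; OD at 570 nm. GI₅₀ = concentration giving 50% growth inhibition; mean ± SEM of three or more experiments; doxorubicin as internal standard.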
(Tetrazolium dyes change colour on reduction, which living cells bring about.)

The target in assay [3] is Glycogen synthase kinase-3 beta (Homo sapiens) (UniProt P49841). Put plainly: Inhibition of human GSK3-beta at 10 uM.
Assay [4] concerns the target Epidermal growth factor receptor (Homo sapiens) (UniProt P00533). Put plainly: Inhibition of human EGFR assessed as remaining enzyme activity at 10 uM; values are per cent of control.
Assay [5] concerns HT-29. The experiment in a line: Cytotoxicity against human HT-29 cells at 100 uM after 2 days by sulforhodamine B assay. The settings on record: HT-29, 48 h. Format: functional. In outline: (§2)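 Five human cancer lines (HT-29, DU-145, A-549, SK-MEL-2, SK-OV-3) seeded at 3–7 × 10³ cells/well; compounds at 100 µM added in duplicate; 37 °C, 5% CO₂, two days. Fixed with formalin, SRB stained, washed with 1% acetic acid, dye solubilized in 10 mM unbuffered Tris base; OD at 520 nm. Read-out is % inhibition.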

Assay [6] relates to DU-145. Put plainly: Growth inhibition of human DU145 cells after 2 days by MTT assay. Format: functional. The settings on record: DU-145, 48 h. In outline:
as §1

The target of assay [7] is Glycogen synthase kinase-3 beta (Homo sapiens) (UniProt P49841). The experiment in a line: Inhibition of human GSK3-beta assessed as remaining enzyme activity at 10 uM; values are per cent of control.
Assay [8] deals with T1, Aurora kinase A (Homo sapiens). Put plainly: Inhibition of human Aurora A at 10 uM.
Assay [9] concerns DU-145. The experiment in a line: Cytotoxicity against human DU145 cells at 100 uM after 2 days by sulforhodamine B assay. Format: functional. The settings on record: DU-145, 48 h. An outline of the steps:
as §2

The target of assay [10] is Platelet-derived growth factor receptor alpha (Homo sapiens) (UniProt P16234). Put plainly: Inhibition of human PDGFRalpha assessed as remaining enzyme activity at 10 uM; values are per cent of control.
A further assay relates to SK-OV-3. The experiment in a line: Cytotoxicity against human SKOV3 cells at 100 uM after 2 days by sulforhodamine B assay. The following applies: SK-OV-3, 48 h. Format: functional. In outline:
as §2

The subject of another assay is SK-MEL-2. The experiment in a line: Cytotoxicity against human SK-MEL-2 cells at 100 uM after 2 days by sulforhodamine B assay. The format is functional. The settings on record: SK-MEL-2, 48 h. An outline of the steps:
as §2
For orientation: Sulforhodamine B stains cellular protein and so reports cell mass.

The subject of another assay is A549. Put plainly: Cytotoxicity against human A549 cells at 100 uM after 2 days by sulforhodamine B assay. Format: functional. The settings on record: A549, 48 h. In outline:
as §2

Chain of Epidermal growth factor receptor (Homo sapiens) (P00533 whole entry): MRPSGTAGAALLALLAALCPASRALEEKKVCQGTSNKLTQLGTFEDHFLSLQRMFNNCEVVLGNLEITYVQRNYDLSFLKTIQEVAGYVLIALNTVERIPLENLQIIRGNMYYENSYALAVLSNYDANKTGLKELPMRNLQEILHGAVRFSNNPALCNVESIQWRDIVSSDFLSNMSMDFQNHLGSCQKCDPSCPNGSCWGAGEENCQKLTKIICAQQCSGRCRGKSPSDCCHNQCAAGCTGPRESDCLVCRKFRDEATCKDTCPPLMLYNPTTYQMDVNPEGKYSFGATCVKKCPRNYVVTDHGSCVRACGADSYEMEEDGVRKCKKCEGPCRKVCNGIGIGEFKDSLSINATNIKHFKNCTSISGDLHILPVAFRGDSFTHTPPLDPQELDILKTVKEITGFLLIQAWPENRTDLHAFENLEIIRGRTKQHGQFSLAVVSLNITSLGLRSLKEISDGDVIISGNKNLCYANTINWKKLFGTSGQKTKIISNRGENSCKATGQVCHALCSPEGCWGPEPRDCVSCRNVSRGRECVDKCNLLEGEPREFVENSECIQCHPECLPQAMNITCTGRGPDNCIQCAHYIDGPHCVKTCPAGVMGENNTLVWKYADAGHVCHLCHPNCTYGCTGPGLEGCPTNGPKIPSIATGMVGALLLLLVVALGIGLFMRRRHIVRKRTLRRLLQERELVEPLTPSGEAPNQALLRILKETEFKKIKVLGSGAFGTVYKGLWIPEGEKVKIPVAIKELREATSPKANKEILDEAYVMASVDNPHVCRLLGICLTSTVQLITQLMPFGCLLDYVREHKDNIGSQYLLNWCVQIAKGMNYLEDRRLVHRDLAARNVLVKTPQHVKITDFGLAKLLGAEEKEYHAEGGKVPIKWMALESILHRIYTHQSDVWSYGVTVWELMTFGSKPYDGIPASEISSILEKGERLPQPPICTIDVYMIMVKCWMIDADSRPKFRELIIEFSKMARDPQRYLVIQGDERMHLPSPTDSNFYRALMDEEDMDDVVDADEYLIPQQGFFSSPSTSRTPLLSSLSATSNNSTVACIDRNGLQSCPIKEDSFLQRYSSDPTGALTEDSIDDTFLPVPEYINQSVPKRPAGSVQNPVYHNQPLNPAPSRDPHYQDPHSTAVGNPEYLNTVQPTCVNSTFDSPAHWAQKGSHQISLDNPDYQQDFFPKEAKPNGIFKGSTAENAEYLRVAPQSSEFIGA
Chain of Platelet-derived growth factor receptor alpha (Homo sapiens) (P16234 whole entry): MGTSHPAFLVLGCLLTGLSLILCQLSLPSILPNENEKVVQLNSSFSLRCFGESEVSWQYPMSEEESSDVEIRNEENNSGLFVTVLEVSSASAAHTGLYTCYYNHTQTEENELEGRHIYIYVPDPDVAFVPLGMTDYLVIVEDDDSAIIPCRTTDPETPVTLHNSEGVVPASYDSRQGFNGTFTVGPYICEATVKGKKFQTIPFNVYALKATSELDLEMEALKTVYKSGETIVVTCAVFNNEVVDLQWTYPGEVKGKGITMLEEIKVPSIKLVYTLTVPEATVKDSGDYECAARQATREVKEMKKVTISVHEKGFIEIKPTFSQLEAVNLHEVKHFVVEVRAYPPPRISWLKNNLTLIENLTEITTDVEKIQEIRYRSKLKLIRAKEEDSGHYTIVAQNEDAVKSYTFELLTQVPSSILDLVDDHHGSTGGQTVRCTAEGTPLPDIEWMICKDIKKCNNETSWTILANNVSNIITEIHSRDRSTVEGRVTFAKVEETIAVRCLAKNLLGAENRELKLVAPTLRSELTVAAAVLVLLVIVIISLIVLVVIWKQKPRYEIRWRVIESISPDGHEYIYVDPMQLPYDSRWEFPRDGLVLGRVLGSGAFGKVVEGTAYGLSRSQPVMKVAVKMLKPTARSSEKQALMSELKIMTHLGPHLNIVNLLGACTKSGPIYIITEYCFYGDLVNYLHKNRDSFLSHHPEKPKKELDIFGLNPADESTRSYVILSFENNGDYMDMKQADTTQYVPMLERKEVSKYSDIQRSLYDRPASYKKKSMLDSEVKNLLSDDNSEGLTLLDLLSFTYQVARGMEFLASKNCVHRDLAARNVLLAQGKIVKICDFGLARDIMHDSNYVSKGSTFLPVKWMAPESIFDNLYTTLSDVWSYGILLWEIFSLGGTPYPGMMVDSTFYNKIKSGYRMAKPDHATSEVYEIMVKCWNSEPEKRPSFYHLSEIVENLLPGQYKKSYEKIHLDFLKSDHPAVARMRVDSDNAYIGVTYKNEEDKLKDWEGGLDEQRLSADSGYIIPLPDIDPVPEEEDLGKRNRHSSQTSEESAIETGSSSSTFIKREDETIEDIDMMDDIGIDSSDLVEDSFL
Chain of Glycogen synthase kinase-3 beta (Homo sapiens) (P49841 whole entry, looked up): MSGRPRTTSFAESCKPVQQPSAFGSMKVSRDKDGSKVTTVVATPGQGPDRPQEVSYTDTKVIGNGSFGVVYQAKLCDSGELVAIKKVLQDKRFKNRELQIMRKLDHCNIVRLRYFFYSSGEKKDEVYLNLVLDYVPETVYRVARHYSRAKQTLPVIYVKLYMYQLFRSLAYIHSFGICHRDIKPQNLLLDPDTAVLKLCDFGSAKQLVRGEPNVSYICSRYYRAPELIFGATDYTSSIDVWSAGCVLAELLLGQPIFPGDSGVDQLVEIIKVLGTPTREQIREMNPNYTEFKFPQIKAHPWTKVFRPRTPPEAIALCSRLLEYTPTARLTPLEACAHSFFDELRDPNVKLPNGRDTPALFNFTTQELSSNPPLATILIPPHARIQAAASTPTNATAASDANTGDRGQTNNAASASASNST

Regarding `CCCCCc1nc2c(-c3ccc(Cl)cc3)n[nH]c2c(=O)n1NC(=O)c1cccc(C)c1`, the residual activity came out at 7% in assay [1], 82% in [4], 6% in [7] and 92% in assay [10]. Also, the GI50 in the assay with HT-29 [2] was found to be 5.37 µM; with DU-145 [6], 12.9 µM. Further, the figures for the inhibition in assay [3] and in assay [8] were 94% and 93%, respectively. For the same molecule, the inhibition at 100 µM with HT-29 [5] came to 90.5%; with DU-145 [9] it was 88.8%.

Consider `Cc1cccc(C(=O)Nn2c(CC3CCCCC3)nc3c(-c4ccc(Cl)cc4)n[nH]c3c2=O)c1`, for which the residual activity in assay [1] turned out to be 18%; in assay [4] it was 85%; in [7], 11%; in assay [10], 95%. The results for the GI50 in the assay on HT-29 [2] and in the assay on DU-145 [6] were 0.44 µM and 1.07 µM, respectively. Moreover, the inhibition was found to be 89% in [3] and 82% in assay [8]. Moreover, the inhibition at 100 µM is 88.7% in the assay on HT-29 [5] and 85.9% in the assay on DU-145 [9].

Take `CCCCCc1nc2c(-c3ccc(Cl)cc3)n[nH]c2c(=O)n1NC(=O)c1ccccc1`: the residual activity amounted to 9% in assay [1], 76% in [4], 8% in assay [7] and 99% in assay [10]. The values for the GI50 in the assay with HT-29 [2] and in the assay with DU-145 [6] were 2.26 µM and 22.1 µM, respectively. Also, the values for the inhibition in [3] and in assay [8] were 92% and 91%, respectively. In addition, the inhibition at 100 µM was 90.1% in the assay on HT-29 [5] and 88.7% with DU-145 [9].

Consider `CCCCc1nc2c(-c3ccc(Cl)cc3)n[nH]c2c(=O)n1NC(=O)c1ccccc1`, for which the residual activity in [1] is 16%; in [4], 86%; in [7] it was 11%; in assay [10], 105%. Also, the GI50 in the assay on HT-29 [2] was 0.71 µM; with DU-145 [6], 29.1 µM. The inhibition in [3] was 89%; in assay [8], 84%. The results for the inhibition at 100 µM in the assay with HT-29 [5] and with DU-145 [9] were 89.5% and 93%, respectively.

On to `O=C(Cc1ccccc1)Nn1c(CC2CCCCC2)nc2c(-c3ccc(Cl)cc3)n[nH]c2c1=O`, for which the residual activity in assay [1] was 26%; in [4] it was 113%; in assay [7], 11%; in assay [10] it was 77%. Also, the GI50 in the assay on HT-29 [2] was determined as 6.39 µM; in the assay on DU-145 [6], 15.1 µM. The values for the inhibition in [3] and in assay [8] were 89% and 74%, respectively. Further, the inhibition at 100 µM in the assay on HT-29 [5] is 85.5%; in the assay with DU-145 [9], 79.8%.

Regarding `COc1cccc(-c2nc3c(-c4ccc(Cl)cc4)n[nH]c3c(=O)n2NC(=O)c2ccccc2)c1`, the GI50 is 20.4 µM in the assay with HT-29 [2] and 17.9 µM in the assay on DU-145 [6]. Besides, the inhibition at 100 µM with SK-OV-3 is 81.7%; in the assay with HT-29 [5], 87.3%; in the assay with SK-MEL-2, 84.9%; in the assay on A549, 81.8%; in the assay on DU-145 [9] it was 94.1%.

As for `O=C(Nn1c(-c2ccccc2)nc2c(-c3ccc(Cl)cc3)n[nH]c2c1=O)c1ccccc1`, the GI50 in the assay with HT-29 [2] came to 20.6 µM; in the assay with DU-145 [6], 20.1 µM. Also, the inhibition at 100 µM in the assay on HT-29 [5] is 92%; with DU-145 [9], 90.2%.

`COc1cccc(Cc2nc3c(-c4ccc(Cl)cc4)n[nH]c3c(=O)n2NC(=O)c2ccccc2)c1`: the GI50 with HT-29 [2] was found to be 22.1 µM; in the assay with DU-145 [6], 44.9 µM. Further, the inhibition at 100 µM with HT-29 [5] turned out to be 89.3%; in the assay on DU-145 [9], 93.2%.

With `O=C(Nn1c(CCc2ccccc2)nc2c(-c3ccc(Cl)cc3)n[nH]c2c1=O)c1ccccc1`, the GI50 in the assay with HT-29 [2] was found to be 23.4 µM; in the assay with DU-145 [6] it was 86.7 µM. The inhibition at 100 µM with HT-29 [5] is 86.5%; with DU-145 [9], 85.6%.

On to `O=C(Nn1c(-c2cccc([N+](=O)[O-])c2)nc2c(-c3ccc(Cl)cc3)n[nH]c2c1=O)c1ccccc1`, for which the GI50 in the assay on HT-29 [2] was found to be 18.4 µM; in the assay with DU-145 [6], 17.1 µM. Moreover, the inhibition at 100 µM in the assay on SK-OV-3 is 86.8%; in the assay on HT-29 [5] it was 87.8%; with SK-MEL-2, 89%; in the assay with A549, 88.6%; with DU-145 [9], 94.2%.

One may read the residual activity as the signal under treatment as a percentage of the control signal. As usually defined, the GI50 is the concentration that inhibits growth by half. Low values mean more potent growth inhibition, high ones less potent growth inhibition. Broadly, the inhibition is the relative decrease from the control value, in per cent. A lower inhibition goes with a weak effect.
